According to ChEMBL document CHEMBL1151697, “Synthesis and structure-activity relationships for biphenyl H3 receptor antagonists with moderate anti-cholinesterase activity” (Bioorg Med Chem, 2008):
The source made the active and inactive calls. No cut-off for these calls is given here.

Tests used:
SK-N-MC [1] = assay: Cytotoxicity against human SK-N-MC cells at 1 uM after 6 hrs by MTT test; type: functional, cell-based
How it was run: (§1)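 MTT viability test: SK-N-MC cells held 6 h with compound (1–10 µM) or vehicle. MTT (5 mg/ml stock) added for 3 h, cells washed in PBS, formazan dissolved in 0.1 N HCl in isopropanol, absorbance read at 570 nm. Viability given relative to control.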

SK-N-MC [2] = assay: Cytotoxicity against human SK-N-MC cells at 10 uM after 6 hrs by MTT test; type: functional, cell-based; how it was run: as §1
Histamine H4 receptor [3] = molecular target: T1, Histamine H4 receptor (Homo sapiens, UniProt Q9H3N8); assay: Displacement of [3H]histamine from human histamine H4 receptor expressed in SK-N-MC cells at upto 10 uM
[4] = molecular target: Histamine H2 receptor (Cavia porcellus) (UniProt P47747); assay: (§2) Antagonist activity at histamine H2 receptor in guinea pig atrium assessed as changes in rate of spontaneous beat; type: functional, tissue-based; details: Cardiac atrium
How it was run: (§3)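 Guinea-pig atria (H2) in Ringer–Locke at 31 °C (mM: NaCl 154.0, KCl 5.6, CaCl2 1.08, NaHCO3 5.95, glucose 11.1), gassed 95% O2–5% CO2. Spontaneous beating rate recorded by cardiotachograph. Cumulative dimaprit curves (0.1–100 µM) run without and with compound up to 10 µM. Affinity given as pKB by Furchgott, or as pD2′ by Van Rossum if non-surmountable.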

[5] = molecular target: T2, Acetylcholinesterase (Rattus norvegicus) (UniProt P37136); assay: Inhibition of acetylcholinesterase in Wistar rat brain homogenate at upto 10 uM by Ellman's method; type: tissue-based
T2 sequence (whole entry): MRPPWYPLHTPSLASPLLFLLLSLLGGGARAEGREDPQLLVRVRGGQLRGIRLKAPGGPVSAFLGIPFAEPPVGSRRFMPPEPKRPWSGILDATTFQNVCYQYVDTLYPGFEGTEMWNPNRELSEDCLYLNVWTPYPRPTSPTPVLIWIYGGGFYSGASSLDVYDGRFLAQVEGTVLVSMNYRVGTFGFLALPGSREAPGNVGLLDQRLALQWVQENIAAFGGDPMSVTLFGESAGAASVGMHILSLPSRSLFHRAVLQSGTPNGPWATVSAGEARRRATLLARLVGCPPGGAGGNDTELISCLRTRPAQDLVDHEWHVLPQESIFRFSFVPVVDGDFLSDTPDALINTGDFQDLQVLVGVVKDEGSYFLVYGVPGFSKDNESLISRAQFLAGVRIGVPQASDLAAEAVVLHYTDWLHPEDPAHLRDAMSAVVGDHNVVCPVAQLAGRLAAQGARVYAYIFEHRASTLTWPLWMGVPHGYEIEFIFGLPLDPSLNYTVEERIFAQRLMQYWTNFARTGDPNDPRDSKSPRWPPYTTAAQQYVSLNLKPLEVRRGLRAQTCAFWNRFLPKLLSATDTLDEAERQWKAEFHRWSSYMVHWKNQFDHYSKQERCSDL

Histamine H3 receptor [6] = molecular target: T3, Histamine H3 receptor (Homo sapiens, UniProt Q9Y5N1); assay: Antagonist activity at human histamine H3 receptor expressed in SK-N-MC cells by CRE-mediated beta-galactosidase reporter gene assay administered 10 mins before (R)-alpha-methylhistamine challenge after 6 hrs; type: functional, cell-based
How it was run: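 SK-N-MC cells stably carrying human H3 and a β-galactosidase reporter. Compound added to medium, forskolin 5 min later, then (R)-α-methylhistamine 10 min after compound; 6 h at 37 °C. Cells lysed in phosphate assay buffer (pH 8) with 0.5% Triton and 40 mM β-mercaptoethanol; β-galactosidase read at 570 nm. Means of 4–6 experiments.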

[7] = molecular target: Histamine H3 receptor (Cavia porcellus) (UniProt Q9JI35); assay: Antagonist activity at histamine H3 receptor in electrically-stimulated guinea pig ileum assessed as inhibition of (R)-alpha-methylhistamine-induced twitch contraction in presence of 1 uM mepyramine; type: functional, tissue-based
How it was run: (§4)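 Guinea-pig ileum, electrically stimulated (0.1 Hz, 1 ms, submaximal voltage). Twitch inhibition by cumulative (R)-α-methylhistamine (1 nM to 1 µM) with 1 µM mepyramine present. Compounds tested at 1 nM to 30 µM. Potency as pKB from Furchgott's equation, or as pD2′ (Van Rossum) for non-surmountable antagonism.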

[8] = molecular target: Histamine H1 receptor (Cavia porcellus) (UniProt P31389); assay: Antagonist activity at histamine H1 receptor in guinea pig terminal ileum; type: functional, tissue-based
How it was run: (§5)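 Guinea-pig (250–350 g) terminal ileum (H1) suspended isometrically in Krebs–Henseleit at 37 °C, aerated 95% O2–5% CO2. Cumulative histamine curves (1 nM to 1 µM) run without and with compound up to 10 µM. pKB (apparent pA2) from Furchgott's equation; pD2′ from Van Rossum's equation when antagonism was non-surmountable.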

Histamine H3 receptor [9] = molecular target: T3, Histamine H3 receptor; assay: Displacement of [3H]RAMHA from human histamine H3 receptor expressed in SK-N-MC cells; type: cell-based
How it was run: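 SK-N-MC membranes bearing human H3 incubated 60 min at room temperature with 0.5 nM [3H]-(R)-α-methylhistamine and competitor (0.01 nM to 10 µM). Rapid filtration, two washes in ice-cold 50 mM Tris–HCl/5 mM EDTA. Nonspecific binding with 10 µM histamine. pKi via Cheng–Prusoff; means of 4–6 experiments.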

Histamine H3 receptor [10] = molecular target: Histamine H3 receptor (Rattus norvegicus, UniProt Q9QYN8); assay: Displacement of [3H]RAMHA from histamine H3 receptor in Wistar rat brain membrane; type: cell membranes
How it was run: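 Membranes from male Wistar rat brain (150–200 g) incubated 45 min with 0.5 nM [3H]RAMHA and compound (0.03 nM to 10 µM) in 50 mM Tris–HCl pH 7.4, 50 mM NaCl, 0.5 mM EDTA. Vacuum filtration, two ice-cold buffer rinses. Nonspecific binding set with 10 µM thioperamide. pKi by Cheng–Prusoff.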

[11] = molecular target: Histamine H2 receptor (Cavia porcellus) (UniProt P47747); assay: Antagonist activity at histamine H2 receptor in guinea pig atrium assessed as changes in rate of spontaneous beat at upto 0.1 uM; type: functional, tissue-based; details: Cardiac atrium; how it was run: as §3
[12] = molecular target: Histamine H1 receptor (Cavia porcellus) (UniProt P31389); assay: Antagonist activity at histamine H1 receptor in guinea pig terminal ileum at upto 1 uM; type: functional, tissue-based; how it was run: as §5
[13] = molecular target: Histamine H2 receptor (Cavia porcellus) (UniProt P47747); assay: Antagonist activity at histamine H2 receptor in guinea pig atrium assessed as changes in rate of spontaneous beat at upto 1 uM; type: functional, tissue-based; details: Cardiac atrium; how it was run: as §3
[14] = molecular target: Histamine H3 receptor (Cavia porcellus) (UniProt Q9JI35); assay: Antagonist activity at histamine H3 receptor in electrically-stimulated guinea pig ileum assessed as inhibition of (R)-alpha-methylhistamine-induced twitch contraction at upto 1 uM in presence of 1 uM mepyramine; type: functional, tissue-based; how it was run: as §4
Histamine H4 receptor [15] = molecular target: T1, Histamine H4 receptor; assay: Displacement of [3H]histamine from human histamine H4 receptor expressed in SK-N-MC cells
[16] = molecular target: T2, Acetylcholinesterase (Rattus norvegicus); assay: Inhibition of acetylcholinesterase in Wistar rat brain homogenate at upto 1 to 100 uM by Ellman's method; type: tissue-based
How it was run: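 Male Wistar rat (150–200 g) brain homogenate in 0.1 M phosphate buffer (pH 8.0) with DTNB (5 mM) and compound at 1–100 µM. Reaction started at 37 °C by adding acetylthiocholine (75 mM solution) and stopped after 15 min with 4% formalin. 5-Thio-2-nitrobenzoate absorbance at 412 nm. Percent inhibition versus control; reported as pIC50.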

Acetylcholinesterase = molecular target: T4, Acetylcholinesterase (Rattus norvegicus, UniProt P37136); assay: Inhibition of acetylcholinesterase in Wistar rat brain homogenate by Ellman's method; type: tissue-based
T4 sequence (P37136 whole entry): T2 sequence (whole entry)

[17] = molecular target: Histamine H2 receptor (Cavia porcellus) (UniProt P47747); assay: Antagonist activity at histamine H2 receptor in guinea pig atrium assessed as changes in rate of spontaneous beat at upto 10 uM; type: functional, tissue-based; details: Cardiac atrium; how it was run: as §3
Histamine H2 receptor = Histamine H2 receptor (Cavia porcellus, UniProt P47747); assay: as §2; type: functional, tissue-based, Cardiac atrium; how it was run: as §3
[18] = molecular target: Histamine H2 receptor (Cavia porcellus) (UniProt P47747); assay: Antagonist activity at histamine H2 receptor in guinea pig atrium assessed as changes in rate of spontaneous beat at upto 3 uM; type: functional, tissue-based; details: Cardiac atrium; how it was run: as §3
[19] = molecular target: Histamine H1 receptor (Cavia porcellus) (UniProt P31389); assay: Antagonist activity at histamine H1 receptor in guinea pig terminal ileum at upto 10 uM; type: functional, tissue-based; how it was run: as §5

T1 sequence (Q9H3N8 whole entry): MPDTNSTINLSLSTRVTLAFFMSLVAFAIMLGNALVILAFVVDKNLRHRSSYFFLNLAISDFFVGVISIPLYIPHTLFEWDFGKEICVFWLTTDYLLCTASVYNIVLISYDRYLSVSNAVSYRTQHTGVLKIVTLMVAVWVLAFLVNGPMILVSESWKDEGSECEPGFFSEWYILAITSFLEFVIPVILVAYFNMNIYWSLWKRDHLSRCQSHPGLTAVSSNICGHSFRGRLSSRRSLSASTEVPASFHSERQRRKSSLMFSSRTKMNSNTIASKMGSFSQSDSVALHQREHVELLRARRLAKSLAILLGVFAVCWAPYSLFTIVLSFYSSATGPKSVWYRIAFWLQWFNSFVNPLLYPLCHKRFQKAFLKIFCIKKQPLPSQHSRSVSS
Chain of Histamine H3 receptor (Rattus norvegicus, UniProt Q9QYN8) (Q9QYN8 whole entry): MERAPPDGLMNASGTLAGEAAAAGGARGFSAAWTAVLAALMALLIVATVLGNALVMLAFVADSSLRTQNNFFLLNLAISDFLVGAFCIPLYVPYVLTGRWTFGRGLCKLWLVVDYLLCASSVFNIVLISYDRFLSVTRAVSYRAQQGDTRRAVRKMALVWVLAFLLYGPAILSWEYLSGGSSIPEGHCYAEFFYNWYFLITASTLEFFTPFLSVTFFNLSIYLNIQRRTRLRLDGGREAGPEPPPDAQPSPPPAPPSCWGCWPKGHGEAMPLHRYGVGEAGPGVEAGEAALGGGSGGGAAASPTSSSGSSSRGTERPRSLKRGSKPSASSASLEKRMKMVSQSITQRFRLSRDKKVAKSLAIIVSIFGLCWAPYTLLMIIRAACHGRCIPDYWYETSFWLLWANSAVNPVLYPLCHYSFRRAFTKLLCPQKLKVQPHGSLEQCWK
Chain of Histamine H1 receptor (Cavia porcellus) (P31389 whole entry): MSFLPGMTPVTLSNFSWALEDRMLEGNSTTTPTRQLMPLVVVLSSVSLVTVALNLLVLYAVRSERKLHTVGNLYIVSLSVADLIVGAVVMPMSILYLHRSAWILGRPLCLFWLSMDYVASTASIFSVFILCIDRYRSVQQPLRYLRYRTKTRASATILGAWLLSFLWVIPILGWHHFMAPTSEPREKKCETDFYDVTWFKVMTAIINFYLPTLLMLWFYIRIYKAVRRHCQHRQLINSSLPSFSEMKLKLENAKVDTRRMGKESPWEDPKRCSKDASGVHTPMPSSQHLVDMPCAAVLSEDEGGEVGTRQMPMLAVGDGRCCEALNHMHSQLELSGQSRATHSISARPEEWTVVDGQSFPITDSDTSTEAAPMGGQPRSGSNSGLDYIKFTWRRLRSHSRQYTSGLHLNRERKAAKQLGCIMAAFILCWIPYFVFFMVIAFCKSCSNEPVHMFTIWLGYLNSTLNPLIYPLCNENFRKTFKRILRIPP
T3 sequence (Q9Y5N1 whole entry): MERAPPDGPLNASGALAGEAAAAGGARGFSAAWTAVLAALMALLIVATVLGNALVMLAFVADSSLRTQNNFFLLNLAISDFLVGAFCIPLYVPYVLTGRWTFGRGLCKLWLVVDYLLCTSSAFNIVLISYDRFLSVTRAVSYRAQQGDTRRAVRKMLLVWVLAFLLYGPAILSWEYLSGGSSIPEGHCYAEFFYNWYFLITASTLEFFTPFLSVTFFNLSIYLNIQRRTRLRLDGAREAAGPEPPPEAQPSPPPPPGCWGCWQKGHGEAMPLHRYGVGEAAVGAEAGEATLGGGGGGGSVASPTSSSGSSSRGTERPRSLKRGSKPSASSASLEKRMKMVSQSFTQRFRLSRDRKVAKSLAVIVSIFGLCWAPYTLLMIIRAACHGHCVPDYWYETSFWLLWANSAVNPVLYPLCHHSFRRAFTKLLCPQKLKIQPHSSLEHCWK
Chain of Histamine H2 receptor (Cavia porcellus) (P47747 whole entry): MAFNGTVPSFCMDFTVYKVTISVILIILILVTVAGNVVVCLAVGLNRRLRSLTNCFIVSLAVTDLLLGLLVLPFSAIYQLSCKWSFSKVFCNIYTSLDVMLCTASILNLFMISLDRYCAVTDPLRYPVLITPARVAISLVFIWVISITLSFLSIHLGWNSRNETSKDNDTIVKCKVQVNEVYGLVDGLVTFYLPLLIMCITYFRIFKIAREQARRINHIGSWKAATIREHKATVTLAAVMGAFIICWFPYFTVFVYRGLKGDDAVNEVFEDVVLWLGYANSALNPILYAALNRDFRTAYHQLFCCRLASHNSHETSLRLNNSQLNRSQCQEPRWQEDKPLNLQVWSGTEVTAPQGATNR
Chain of Histamine H3 receptor (Cavia porcellus) (Q9JI35 whole entry): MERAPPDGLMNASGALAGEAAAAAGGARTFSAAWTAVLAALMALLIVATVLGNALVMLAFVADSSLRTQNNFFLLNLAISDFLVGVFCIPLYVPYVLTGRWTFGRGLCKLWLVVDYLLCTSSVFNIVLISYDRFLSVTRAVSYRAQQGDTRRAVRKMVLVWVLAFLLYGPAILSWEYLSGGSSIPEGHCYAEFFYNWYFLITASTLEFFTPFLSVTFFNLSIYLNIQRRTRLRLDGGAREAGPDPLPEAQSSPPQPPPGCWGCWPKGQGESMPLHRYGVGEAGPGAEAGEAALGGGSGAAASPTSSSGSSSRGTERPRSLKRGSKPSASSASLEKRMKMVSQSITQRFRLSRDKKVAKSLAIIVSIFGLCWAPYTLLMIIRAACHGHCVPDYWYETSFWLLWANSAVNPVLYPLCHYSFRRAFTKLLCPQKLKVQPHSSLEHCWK
Chain of Histamine H2 receptor (P47747 whole entry): as the sequence (P47747 whole entry) above

SMILES	Activity (SK-N-MC [1])	Activity (SK-N-MC [2])	Activity (Histamine H4 receptor [3])	Activity [5]	pKb (Histamine H3 receptor [6])	pKb [7]	pKb [8]	Ki (Histamine H3 receptor [9]) [nM]	Ki (Histamine H3 receptor [10]) [nM]	Activity [13]	Ki (Histamine H4 receptor [15]) [nM]	inhibition [16] [%]	pD2 [8]	IC50 (Acetylcholinesterase) [nM]	also measured
c1cc(-c2ccc(CCN3CCCCC3)cc2)ccc1CCN1CCCCC1	Not toxic	Not toxic	inactive	inactive	8.5	8.43	5.32								pKb [4]: 6.38
CC1CCN(CCc2ccc(-c3ccc(CCN4CCC(C)CC4)cc3)cc2)CC1	Not toxic	Not toxic	inactive	inactive	8.17	7.43	5.85	16.6	55						Activity [11]: inactive
CCCCCNCc1ccc(-c2ccc(CNCCCCC)cc2)cc1	Not toxic	Not toxic		inactive	6.51					inactive	6460				Activity [12]: inactive; Activity [14]: inactive
CN(Cc1ccccc1)Cc1ccc(-c2ccc(CN3CCCCC3)cc2)cc1	Not toxic	Not toxic	inactive		7.98	7.34		6.76	14.1			79	4.75	3160	Activity [11]: inactive
CC1CC(C)CN(Cc2ccc(-c3ccc(CN4CC(C)CC(C)C4)cc3)cc2)C1 (centres undefined)	Not toxic	Not toxic		inactive	6.19						13800		5.08		Activity [17]: inactive
c1cc(-c2ccc(CNC3CCCCC3)cc2)ccc1CNC1CCCCC1	Not toxic	Not toxic	inactive		6.54	5.82				inactive		70		5130	Activity [12]: inactive
CN(Cc1ccc(-c2ccc(CN(C)C3CCCCC3)cc2)cc1)C1CCCCC1	Not toxic	Not toxic			7.27	7.45				inactive	6460	57	5.24	1660	
CCCN(CCC)Cc1ccc(-c2ccc(CN(CCC)CCC)cc2)cc1	Not toxic	Not toxic			7.8	8.78	5.54	9.33	3.16						EC50 (Histamine H2 receptor): 3390 nM
CC1CC(C)CN(Cc2ccc(-c3ccc(CN4CCCCC4)cc3)cc2)C1 (centres undefined)	Not toxic	Not toxic	inactive		8.48	9.02	6.15	0.871	2.4			91		2400	Activity [18]: inactive
CC(=O)N1CCN(Cc2ccc(-c3ccc(CN4CCN(C(C)=O)CC4)cc3)cc2)CC1	Not toxic	Not toxic	inactive	inactive	6.7								4.81		Activity [17]: inactive; Activity [14]: inactive
N#Cc1ccc(OCc2ccc(-c3ccc(CN4CCCCC4)cc3)cc2)cc1	Not toxic	Not toxic	inactive	inactive	7.27	7.27		75.9	70.8	inactive					Activity [19]: inactive
CN(C)Cc1ccc(-c2ccc(CN3CCCCC3)cc2)cc1	Not toxic	Not toxic	inactive	inactive	8.92	9.05		2.19	1.32						Activity [18]: inactive; Activity [19]: inactive
c1cc(-c2ccc(CN3CCCCC3)cc2)ccc1CN1CCCCC1	Not toxic	Not toxic			8.77	8.58		3.39			25100	82	4.84	5890	Activity [17]: inactive
